Measured values as given in ChEMBL document CHEMBL4842351, “Synthesis and evaluation of novel and potent protease activated receptor 4 (PAR4) antagonists based on a quinazolin-4(3H)-one scaffold” (Eur J Med Chem, 2021).
The source made the active and inactive calls. No cut-off for these calls is given here.

Tests used:
[1] = Metabolic stability in human liver microsomes assessed as half life incubated for 60 mins by LC-MS/MS analysis; type: ADME, Microsome
Platelet [2] = assay: Antiplatelet activity against SFLLRN-NH2-induced human platelet in platelet rich plasma assessed as inhibition of platelet aggregation at 10 uM by photo-turbidimetry method; type: functional, cell-based
Outline: (§1)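 Human PRP prepared as for the aggregation assay and adjusted to 3×10⁸/mL. Compound preincubated for 5 min at 37 °C, then aggregation triggered by AYPGKF, SFLLRN, collagen, ADP or U46619. Maximum percent inhibition taken from 5 min light-transmittance traces. Mean ± SD, n=3.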

[3] = Cytotoxicity against HEK293T cells assessed as cell viability at 20 uM incubated for 48 hrs by CCK-8 assay; type: cell-based, HEK-293T; conditions: human, read-out: Activity
Outline: (§2)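 HEK293 cells in exponential growth, 4000/well, left to adhere overnight, then exposed to three compound concentrations for 48 h. Equal-volume DMSO served as control. CCK-8 added for 2 h at 37 °C in the dark, absorbance read at 450 nm. Viability = OD sample/OD control × 100; mean ± SD, n=3.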

[4] = target: T1, Proteinase-activated receptor 2 (Homo sapiens, UniProt P55085); assay: Antagonist activity at human PAR2 expressed in Ga15-HEK293 cells assessed as reduction in PAR2 AP 2-furoyl-LIGRLO-NH2-induced cytosolic calcium incubated for 24 hrs by FLIPR - calcium mobilization assay; type: functional, cell-based
T1 sequence (P55085 whole entry): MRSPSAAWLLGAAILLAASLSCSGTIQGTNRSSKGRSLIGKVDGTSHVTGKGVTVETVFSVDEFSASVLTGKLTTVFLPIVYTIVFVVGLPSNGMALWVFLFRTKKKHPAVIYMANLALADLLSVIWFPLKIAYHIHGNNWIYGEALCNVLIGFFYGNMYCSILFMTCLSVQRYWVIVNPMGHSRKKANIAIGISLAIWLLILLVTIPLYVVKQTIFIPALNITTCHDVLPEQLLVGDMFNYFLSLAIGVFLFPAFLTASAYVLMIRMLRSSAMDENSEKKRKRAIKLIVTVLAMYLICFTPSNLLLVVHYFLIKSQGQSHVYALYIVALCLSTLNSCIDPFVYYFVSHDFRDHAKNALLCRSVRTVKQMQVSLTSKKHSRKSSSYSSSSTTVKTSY
Outline: (§3)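 HEK293/Gα15 cells stably expressing human PAR1, PAR2 or PAR4, seeded at 45,000 cells/well and grown for 24 h at 37 °C, 5% CO₂. Cells loaded with calcium dye for 60 min at 37 °C in the dark. Compounds diluted from DMSO in HBSS and preincubated in the dark at room temperature. Agonists: SFFLRR (PAR1), 2-furoyl-LIGRLO-NH₂ (PAR2), AYPGKF-NH₂ (PAR4). Fluorescence read on FLIPR; 10-point half-log curves; mean of ≥2 determinations.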

Platelet [5] = assay: Antiplatelet activity against ADP-induced human platelet aggregation in platelet in platelet rich plasma assessed as inhibition of platelet aggregation at 10 uM by photo-turbidimetry method; type: functional, cell-based; outline: as §1
[6] = target: T2, Proteinase-activated receptor 1 (Homo sapiens, UniProt P25116); assay: Antagonist activity at human PAR1 expressed in Ga15-HEK293 cells assessed as reduction in PAR1 AP SFFLRR-NH2-induced cytosolic calcium incubated for 24 hrs by FLIPR - calcium mobilization assay; type: functional, cell-based; outline: as §3
T2 sequence (P25116 whole entry): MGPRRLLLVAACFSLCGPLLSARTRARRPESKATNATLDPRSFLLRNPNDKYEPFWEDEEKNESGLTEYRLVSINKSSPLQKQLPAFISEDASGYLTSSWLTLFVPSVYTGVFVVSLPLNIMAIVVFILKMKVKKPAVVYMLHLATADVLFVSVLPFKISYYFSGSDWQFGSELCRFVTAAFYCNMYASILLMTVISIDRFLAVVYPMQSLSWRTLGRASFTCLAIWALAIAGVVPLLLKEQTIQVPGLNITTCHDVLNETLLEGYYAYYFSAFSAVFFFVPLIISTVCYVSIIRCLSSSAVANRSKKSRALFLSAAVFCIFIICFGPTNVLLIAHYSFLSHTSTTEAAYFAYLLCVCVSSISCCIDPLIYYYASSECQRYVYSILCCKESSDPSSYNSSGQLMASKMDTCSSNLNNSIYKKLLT

[7] = Metabolic stability in mouse liver microsomes assessed as half life incubated for 60 mins by LC-MS/MS analysis; type: ADME, Microsome
Outline: (§4)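 Human, rat or mouse liver microsomes in potassium phosphate buffer at pH ~7.4, warmed to 37 °C with compound (DMSO stock diluted in acetonitrile). Reaction started with NADPH; no-NADPH negative controls. Aliquots taken at 0 and 60 min, quenched in ice-cold acetonitrile with internal standard, and parent measured by LC/MS/MS. t1/2 = 0.693/k from ln concentration vs time; CLint derived from t1/2. Triplicate; mean ± SD.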

[8] = Metabolic stability in mouse liver microsomes assessed as intrinsic clearance incubated for 60 mins by LC-MS/MS analysis; type: ADME, Microsome; conditions: 1 h; outline: as §4
[9] = Metabolic stability in rat liver microsomes assessed as half life incubated for 60 mins by LC-MS/MS analysis; type: ADME, Microsome; outline: as §4
[10] = target: T3, Proteinase-activated receptor 4 (Homo sapiens, UniProt Q96RI0); assay: Antagonist activity at human PAR4 expressed in Ga15-HEK293 cells assessed as reduction in PAR4 AP AYPGKF-NH2-induced cytosolic calcium incubated for 24 hrs by FLIPR - calcium mobilization assay; type: functional, cell-based; outline: as §3
T3 sequence (Q96RI0 whole entry): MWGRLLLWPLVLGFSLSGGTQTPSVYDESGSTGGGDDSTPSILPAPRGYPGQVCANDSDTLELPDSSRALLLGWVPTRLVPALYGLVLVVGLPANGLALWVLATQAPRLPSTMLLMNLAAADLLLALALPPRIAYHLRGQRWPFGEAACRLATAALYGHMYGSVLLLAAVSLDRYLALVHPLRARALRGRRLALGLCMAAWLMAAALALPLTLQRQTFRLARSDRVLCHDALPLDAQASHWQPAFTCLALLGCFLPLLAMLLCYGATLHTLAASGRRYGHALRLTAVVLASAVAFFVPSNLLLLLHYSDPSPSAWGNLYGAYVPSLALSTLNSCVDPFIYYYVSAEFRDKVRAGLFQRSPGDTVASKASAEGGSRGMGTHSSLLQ

Platelet [11] = assay: Antiplatelet activity against collagen-induced human platelet aggregation in platelet in platelet rich plasma assessed as inhibition of platelet aggregation at 10 uM by photo-turbidimetry method; type: functional, cell-based; outline: as §1
[12] = Metabolic stability in rat liver microsomes assessed as intrinsic clearance incubated for 60 mins by LC-MS/MS analysis; type: ADME, Microsome; conditions: 1 h; outline: as §4
Platelet [13] = assay: Antiplatelet activity against U46619-induced human platelet aggregation in platelet in platelet rich plasma assessed as inhibition of platelet aggregation at 10 uM by photo-turbidimetry method; type: functional, cell-based; outline: as §1
[14] = Metabolic stability in human liver microsomes assessed as intrinsic clearance incubated for 60 mins by LC-MS/MS analysis; type: ADME, Microsome; conditions: 1 h
Platelet [15] = assay: Antiplatelet activity against AYPGKF-NH2-induced human platelet in platelet rich plasma assessed as inhibition of platelet aggregation at 10 uM by photo-turbidimetry method; type: functional, cell-based; outline: as §1
[16] = Cytotoxicity against HEK293T cells assessed as cell viability at 10 uM incubated for 48 hrs by CCK-8 assay; type: cell-based, HEK-293T; conditions: human, read-out: Activity; outline: as §2
[17] = Cytotoxicity against HEK293T cells assessed as cell viability at 1 uM incubated for 48 hrs by CCK-8 assay; type: cell-based, HEK-293T; conditions: human, read-out: Activity; outline: as §2

half-life [1]: 42.6 min | IC50 [4]: > 1000 nM | IC50 [6]: > 3160 nM | half-life [7]: 282 min | CLH [8]: 19.3 mL/min/g | half-life [9]: 31.9 min | IC50 [10]: 0.53 nM | CLH [12]: 78.1 mL/min/g | CLH [14]: 36.6 mL/min/g
Structure (SMILES): COc1cc(Cl)c2nc(-c3cc(C)cc4c(=O)n(C)cnc34)sc2c1
Activity (Platelet [2]): inactive | viability at 48 h, 20 µM [3]: 59.3% | Activity (Platelet [5]): inactive | Activity (Platelet [11]): inactive | Activity (Platelet [13]): inactive | Activity (Platelet [15]): Active | viability at 48 h, 10 µM [16]: 73.7% | viability at 48 h, 1 µM [17]: 91.3%
